Assay results: ChEMBL document CHEMBL4342456, “Preventing Morphine-Seeking Behavior through the Re-Engineering of Vincamine's Biological Activity” (J Med Chem, 2020)
Active and inactive are the calls of the source. The rule behind the calls is not given here.

Tests used:
[1] = target: C-C chemokine receptor type 8 (Homo sapiens, UniProt P51685); assay: (§1) Antagonist activity at human CCR8 expressed in CHOK1 cells assessed as inhibition in CCL1-induced beta-arrestin 2 recruitment at 20 uM incubated for 30 mins followed by CCL1 addition and measured after 90 or 180 mins by pathhunter beta-arrestin assay relative to control; format: cell-based
Sequence of C-C chemokine receptor type 8 (P51685 whole entry): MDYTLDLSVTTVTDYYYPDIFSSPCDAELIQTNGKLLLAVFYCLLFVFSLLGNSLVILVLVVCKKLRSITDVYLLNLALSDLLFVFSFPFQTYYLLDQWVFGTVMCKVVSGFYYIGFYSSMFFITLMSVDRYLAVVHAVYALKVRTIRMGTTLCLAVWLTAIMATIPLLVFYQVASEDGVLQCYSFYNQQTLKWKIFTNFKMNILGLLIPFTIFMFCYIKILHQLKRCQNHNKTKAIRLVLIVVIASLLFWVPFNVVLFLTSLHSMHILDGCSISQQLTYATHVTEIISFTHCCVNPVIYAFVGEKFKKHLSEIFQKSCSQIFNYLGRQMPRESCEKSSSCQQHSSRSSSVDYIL
In short: (§2)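 PathHunter beta-arrestin recruitment, antagonist mode, run at DiscoverX. Cells seeded and held at 37 °C, then preincubated with test sample for 30 min at 37 °C or room temperature (1% vehicle). Agonist then added at EC80 for 90 or 180 min. IC50 comes from concentration–response runs in the same format.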

Mus musculus [2] = assay: Suppression of drug-induced cocaine-seeking behavior in C57BL/6J mouse assessed as reduction in morphine-conditioned place preference at 60 nmol, icv administered 20 mins prior to behavioral morphine addition measured twice weekly for 7 weeks; format: functional, organism-based; conditions: in the assay text read “morphine-seeking” for “cocaine-seeking”
In short: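 Male C57BL/6J mice, 7–11 weeks, 20–33 g. Three-compartment counterbalanced place conditioning. Test agent given i.c.v. in 10% Solutol HS 15/90% saline, 20 min before morphine (10 mg/kg i.p., in 0.9% saline). Mice then confined 40 min in the paired outer chamber. Saline i.p. conditioning in the opposite chamber followed 4 h later. Preference was scored in a 30 min automated test. n = 16–30/group; two-way ANOVA with Tukey post hoc.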

[3] = target: D(2) dopamine receptor (Homo sapiens) (UniProt P14416); assay: Antagonist activity at human Gi/o-coupled DRD2L expressed in CHOK1 cells assessed as inhibition in dopamine-induced beta-arrestin 2 recruitment at 20 uM incubated for 30 mins followed by dopamine addition and measured after 90 or 180 mins by pathhunter beta-arrestin assay relative to control; format: cell-based; in short: as §2
Sequence of D(2) dopamine receptor (Homo sapiens) (P14416 whole entry): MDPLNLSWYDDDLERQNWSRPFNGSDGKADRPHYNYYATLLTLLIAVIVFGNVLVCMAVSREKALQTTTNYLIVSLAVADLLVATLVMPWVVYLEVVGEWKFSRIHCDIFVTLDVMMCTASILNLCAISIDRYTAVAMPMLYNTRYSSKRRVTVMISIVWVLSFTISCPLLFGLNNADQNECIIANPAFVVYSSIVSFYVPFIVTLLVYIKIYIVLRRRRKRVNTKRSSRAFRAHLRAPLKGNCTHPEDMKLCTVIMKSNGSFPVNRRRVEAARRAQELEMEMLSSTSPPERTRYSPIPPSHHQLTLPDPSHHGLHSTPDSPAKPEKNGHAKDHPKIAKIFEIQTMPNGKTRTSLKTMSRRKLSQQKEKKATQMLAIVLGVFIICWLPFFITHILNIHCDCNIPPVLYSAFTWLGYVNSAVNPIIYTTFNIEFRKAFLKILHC

Orexin receptor type 2 = target: T1, Orexin receptor type 2 (Homo sapiens, UniProt O43614); assay: Antagonist activity at human Gq-coupled HCRTR2 expressed in CHOK1 cells assessed as inhibition in Orexin A-induced beta-arrestin 2 recruitment incubated for 30 mins followed by Orexin A addition and measured after 90 or 180 mins by pathhunter beta-arrestin assay; format: cell-based
T1 sequence (O43614 whole entry): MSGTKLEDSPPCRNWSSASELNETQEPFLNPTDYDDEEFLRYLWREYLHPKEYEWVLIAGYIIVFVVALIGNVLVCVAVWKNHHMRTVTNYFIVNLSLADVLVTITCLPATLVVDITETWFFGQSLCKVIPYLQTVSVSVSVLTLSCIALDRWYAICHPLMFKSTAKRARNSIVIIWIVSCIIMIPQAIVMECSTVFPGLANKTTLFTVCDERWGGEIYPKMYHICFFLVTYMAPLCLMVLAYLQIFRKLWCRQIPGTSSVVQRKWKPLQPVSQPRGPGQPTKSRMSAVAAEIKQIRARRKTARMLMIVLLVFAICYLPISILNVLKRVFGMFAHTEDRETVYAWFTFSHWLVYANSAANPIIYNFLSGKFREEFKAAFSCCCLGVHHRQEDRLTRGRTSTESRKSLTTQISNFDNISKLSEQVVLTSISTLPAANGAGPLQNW
In short: as §2, with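 “min. […]” for “min.”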

[4] = Stability of compound in pH 2.0 HCl aqueous solution assessed as parent compound remaining at 0.025 mmol measured after 24 hrs; format: physicochemical; conditions: read-out: Stability
In short: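 Acid stability: compound held 24 h at 37 °C in acidic aqueous media at pH 2.0 or pH 4.88. Percent recovery of parent compound was measured.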

Mus musculus [5] = assay: Suppression of drug-induced morphine-seeking behavior in C57BL/6J mouse assessed as reduction in stress-induced reinstatement of morphine-CPP at 60 nmol, icv administered 15 mins prior to testing by forced swim test
[6] = target: T2, Neuropeptide S receptor (Homo sapiens) (UniProt Q6W5P4); assay: as §1, with “Gq-coupled NPSR1b” for “CCR8”, “human U2OS” for “CHOK1”, “neuropeptide S-induced” for “CCL1-induced”, “neuropeptide S” for “CCL1”; format: cell-based; in short: as §2
T2 sequence (whole entry): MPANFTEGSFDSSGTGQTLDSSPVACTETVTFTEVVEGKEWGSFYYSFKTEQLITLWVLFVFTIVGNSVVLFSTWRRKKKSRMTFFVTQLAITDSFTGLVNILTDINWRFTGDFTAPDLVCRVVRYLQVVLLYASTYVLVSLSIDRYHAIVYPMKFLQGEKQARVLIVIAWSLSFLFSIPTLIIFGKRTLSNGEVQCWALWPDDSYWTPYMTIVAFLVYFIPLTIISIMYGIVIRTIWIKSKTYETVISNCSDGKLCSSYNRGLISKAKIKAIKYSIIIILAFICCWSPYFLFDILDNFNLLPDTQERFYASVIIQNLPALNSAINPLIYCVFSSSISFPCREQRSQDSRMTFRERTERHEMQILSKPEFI

[7] = target: T3, Muscarinic acetylcholine receptor M4 (Homo sapiens) (UniProt P08173); assay: as §1, with “Gs/Gi/o-coupled CHRM4” for “CCR8”, “acetylcholine-induced” for “CCL1-induced”, “acetylcholine” for “CCL1”; format: cell-based; in short: as §2
T3 sequence (whole entry): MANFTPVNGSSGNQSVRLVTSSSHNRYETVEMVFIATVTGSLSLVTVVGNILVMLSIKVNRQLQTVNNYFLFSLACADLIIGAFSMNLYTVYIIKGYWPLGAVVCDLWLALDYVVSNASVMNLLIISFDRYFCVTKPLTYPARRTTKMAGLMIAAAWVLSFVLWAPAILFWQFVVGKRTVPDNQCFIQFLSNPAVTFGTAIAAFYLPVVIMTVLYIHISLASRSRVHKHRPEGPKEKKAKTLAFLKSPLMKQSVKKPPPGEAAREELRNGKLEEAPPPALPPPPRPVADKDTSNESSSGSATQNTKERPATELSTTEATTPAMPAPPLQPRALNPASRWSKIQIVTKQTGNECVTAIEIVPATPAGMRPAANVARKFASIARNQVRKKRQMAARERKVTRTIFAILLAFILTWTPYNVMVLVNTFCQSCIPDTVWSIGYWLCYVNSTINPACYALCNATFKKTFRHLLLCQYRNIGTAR

Prostacyclin receptor = Prostacyclin receptor (Homo sapiens, UniProt P43119); assay: Antagonist activity at human Gs-coupled PTGIR assessed as inhibition in beraprost-induced beta-arrestin 2 recruitment at 20 uM incubated for 30 mins followed by beraprost- addition and measured after 90 or 180 mins by pathhunter beta-arrestin assay relative to control; in short: as §2
Sequence of Prostacyclin receptor (P43119 whole entry): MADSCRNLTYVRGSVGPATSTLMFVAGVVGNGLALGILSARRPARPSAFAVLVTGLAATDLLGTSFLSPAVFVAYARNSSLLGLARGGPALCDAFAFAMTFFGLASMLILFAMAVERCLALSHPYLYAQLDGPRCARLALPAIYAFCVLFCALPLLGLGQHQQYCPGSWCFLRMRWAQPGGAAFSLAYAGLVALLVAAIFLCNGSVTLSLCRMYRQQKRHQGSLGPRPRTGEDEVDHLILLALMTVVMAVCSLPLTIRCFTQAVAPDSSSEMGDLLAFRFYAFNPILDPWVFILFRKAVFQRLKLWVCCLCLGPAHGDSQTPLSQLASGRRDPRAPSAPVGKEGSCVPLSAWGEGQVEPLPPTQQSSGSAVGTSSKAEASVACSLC

[8] = Toxicity in C57BL/6J mouse assessed as induction of behavioral changes at 60 nmol, icv; conditions: in vivo, icv_or_intrathecal

inhibition [1]: 59%
inhibition [3]: 15%
IC50 (Orexin receptor type 2): 2.26 µM
remaining at 24 h, 0.025 mmol [4]: 92.1%
inhibition [6]: 30%
inhibition [7]: 75%
inhibition (Prostacyclin receptor): 75%
SMILES: CC[C@@]12CCCN3CCc4c([nH]c5ccccc45)[C@]31N(Cc1cn(Cc3ccccc3)nn1)C(=O)C2
Activity (Mus musculus [2]): Active
Activity (Mus musculus [5]): Active
Activity [8]: Non-Toxic
